# Data published in ChEMBL document CHEMBL1153346, “Structure-activity study of pentamidine analogues as antiprotozoal agents” (J Med Chem, 2009).
# Activity calls are given as the source filed them. No cut-off for these calls is given here.
# Assays:
# [1] = test system: Trypanosoma brucei rhodesiense; experiment: Antitrypanosomal activity against Trypanosoma brucei rhodesiense STIB900 trypomastigotes infected in NMRI mouse assessed as survival and aparasitemic condition at 20 mg/kg, ip administered from day 3 to day 6 postinfection measured after 60 days postinfection; type: functional, organism-based; design: dose 20 mg/kg
# Method in brief: (§1)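 STIB900 acute mouse model with 4 mice per group. Compound in DMSO diluted with water to a final 10% DMSO, given intraperitoneally once daily for four days. An infected, untreated control group was included. Tail blood checked for parasitemia until day 60. Mice alive and aparasitemic at day 60 counted as cured; deaths recorded for mean survival time.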
# [2] = Selectivity index, ratio of IC50 for rat L6 cells to IC50 for Trypanosoma brucei rhodesiense STIB900 trypomastigotes; type: toxicity, cell-based; details: read-out: Ratio IC50
# Method in brief: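 Ratio of L6 IC50 to STIB900 IC50. L6 cells: 4000/well in RPMI 1640 with 10% FBS, 70 h at 37 °C. Bloodstream forms: 2000/well in supplemented MEM with 15% horse serum, 70 h at 37 °C. Both read by Alamar blue fluorescence; IC50s from sigmoidal curves, two independent runs in duplicate.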
# [3] = Selectivity index, ratio of IC50 for rat L6 cells to IC50 for chloroquine-resistant Plasmodium falciparum K1; type: toxicity, cell-based; details: read-out: Ratio IC50
# Method in brief: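 Ratio of L6 IC50 to K1 IC50. L6 cells: Alamar blue assay after 70 h, 37 °C. K1: [3H]-hypoxanthine incorporation in infected red cells over 48 + 24 h at 37 °C under low O2. IC50s from sigmoidal curves, two independent runs in duplicate.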
# [4] = test system: Mus musculus; experiment: Toxicity in NMRI mouse infected with Trypanosoma brucei rhodesiense STIB900 trypomastigotes at 20 mg/kg, ip administered from day 3 to day 6 postinfection; type: organism-based; design: dose 20 mg/kg, route intraperitoneal; details: in vivo
# [5] = test system: Trypanosoma brucei rhodesiense; experiment: Antiprotozoal activity against Trypanosoma brucei rhodesiense STIB900 trypomastigotes after 70 hrs by alamar blue assay; type: functional, organism-based
# Method in brief: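 Bloodstream forms, 2000 per well, in MEM with Earle's salts plus 0.2 mM 2-mercaptoethanol, 1 mM pyruvate, 0.5 mM hypoxanthine and 15% heat-inactivated horse serum. Exposed to serial dilutions (DMSO ≤1%) for 70 h at 37 °C in 5% CO₂. Resazurin then added for a further 2-6 h. IC50 from sigmoidal curves; two independent runs in duplicate.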
# [6] = test system: Plasmodium falciparum; experiment: Antiprotozoal activity after 48 hrs against chloroquine-resistant Plasmodium falciparum K1 infected erythrocytes by [3H]hypoxanthine uptake; type: functional, organism-based
# Method in brief: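 Erythrocytic stages in infected human red cells (hematocrit 1.25%, parasitemia 0.3%) in supplemented RPMI 1640 with Albumax II. Serial dilutions incubated at 37 °C in 93% N2/4% CO2/3% O2. [3H]-hypoxanthine (0.5 µCi/well) added at 48 h, then 24 h more. Incorporation counted by scintillation. IC50 from sigmoidal curves; two independent runs in duplicate.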
# [7] = test system: Leishmania donovani; experiment: Antiprotozoal activity against Leishmania donovani MHOM/SD/62/1S-CL2D axenic amastigotes after 72 hrs; type: functional, organism-based
# Method in brief: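 L. donovani axenic amastigotes, adapted from promastigotes and grown in amastigote medium at 37 °C. 6 × 10⁴ parasites per well with 2-fold compound dilutions (DMSO ≤1%), incubated 72 h at 37 °C in humidified 5% CO₂. Growth read by tetrazolium (CellTiter) absorbance at 490 nm. IC50 from a four-parameter dose-response fit. Average of duplicate determinations.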
# [8] = test system: Trypanosoma brucei rhodesiense; experiment: Antitrypanosomal activity against Trypanosoma brucei rhodesiense STIB900 trypomastigotes infected in NMRI mouse assessed as mouse survival at 20 mg/kg, ip administered from day 3 to day 6 postinfection; type: functional; details: route intraperitoneal
# Method in brief: (§2)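 STIB900 acute mouse model. Dosing was intraperitoneal, daily for four days, in DMSO diluted with water to 10% final DMSO. An infected untreated control group was kept. Tail blood was checked for parasitemia to day 60, and deaths were recorded to give mean survival days. Mice surviving and aparasitemic at day 60 counted as cured.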
# [9] = test system: L6; experiment: Cytotoxicity against rat L6 cells after 70 hrs by alamar blue assay; type: cell-based; details: L6, 70 h
# Method in brief: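 L6 rat myoblasts, 4000 per well, in RPMI 1640 with 2 mM L-glutamine, HEPES, NaHCO₃ and 10% FBS. Exposed to serial dilutions (DMSO ≤1%) for 70 h at 37 °C in humidified 5% CO₂. Resazurin then added for 2-3 h; fluorescence read at ex 536/em 588 nm. IC50 from sigmoidal curves; two independent runs in duplicate.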
# [10] = Selectivity index, ratio of IC50 for rat L6 cells to IC50 for Leishmania donovani MHOM/SD/62/1S-CL2D axenic amastigotes; type: toxicity, cell-based; details: read-out: Ratio IC50
# Method in brief: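 Amastigotes: 6 × 10⁴ parasites/well with 2-fold dilutions, 72 h at 37 °C in 5% CO2. Growth read by tetrazolium CellTiter absorbance at 490 nm; IC50 from a four-parameter dose-response fit.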
# [11] = test system: Trypanosoma brucei rhodesiense; experiment: Antitrypanosomal activity against Trypanosoma brucei rhodesiense STIB900 trypomastigotes infected in NMRI mouse assessed as mouse survival at 10 mg/kg, ip administered from day 3 to day 6 postinfection; type: functional; details: route intraperitoneal; method in brief: as §2
# [12] = test system: Trypanosoma brucei rhodesiense; experiment: Antitrypanosomal activity against Trypanosoma brucei rhodesiense STIB900 trypomastigotes infected in NMRI mouse assessed as survival and aparasitemic condition at 10 mg/kg, ip administered from day 3 to day 6 postinfection measured after 60 days postinfection; type: functional, organism-based; design: dose 10 mg/kg; method in brief: as §1
# [13] = test system: Trypanosoma brucei rhodesiense; experiment: Antitrypanosomal activity against Trypanosoma brucei rhodesiense STIB900 trypomastigotes infected in NMRI mouse assessed as mouse survival at 5 mg/kg, ip administered from day 3 to day 6 postinfection; type: functional; details: route intraperitoneal; method in brief: as §2
# [14] = test system: Trypanosoma brucei rhodesiense; experiment: Antitrypanosomal activity against Trypanosoma brucei rhodesiense STIB900 trypomastigotes infected in NMRI mouse assessed as survival and aparasitemic condition at 5 mg/kg, ip administered from day 3 to day 6 postinfection measured after 60 days postinfection; type: functional, organism-based; design: dose 5 mg/kg; method in brief: as §1
# [15] = test system: Trypanosoma brucei rhodesiense; experiment: Antitrypanosomal activity against Trypanosoma brucei rhodesiense STIB900 trypomastigotes infected in NMRI mouse assessed as survival and aparasitemic condition at 2 mg/kg, ip administered from day 3 to day 6 postinfection measured after 60 days postinfection; type: functional, organism-based; design: dose 2 mg/kg
# [16] = test system: Trypanosoma brucei rhodesiense; experiment: Antitrypanosomal activity against Trypanosoma brucei rhodesiense STIB900 trypomastigotes infected in NMRI mouse assessed as mouse survival at 8 mg/kg, ip administered from day 3 to day 6 postinfection; type: functional; details: route intraperitoneal
# [17] = test system: Trypanosoma brucei rhodesiense; experiment: Antitrypanosomal activity against Trypanosoma brucei rhodesiense STIB900 trypomastigotes infected in NMRI mouse assessed as survival and aparasitemic condition at 8 mg/kg, ip administered from day 3 to day 6 postinfection measured after 60 days postinfection; type: functional, organism-based; design: dose 8 mg/kg
# [18] = test system: Trypanosoma brucei rhodesiense; experiment: Antitrypanosomal activity against Trypanosoma brucei rhodesiense STIB900 trypomastigotes infected in NMRI mouse assessed as mouse survival at 2 mg/kg, ip administered from day 3 to day 6 postinfection; type: functional; details: route intraperitoneal
# [19] = test system: Trypanosoma brucei rhodesiense; experiment: Antitrypanosomal activity against Trypanosoma brucei rhodesiense STIB900 trypomastigotes infected in NMRI mouse assessed as mouse survival at 1 mg/kg, ip administered from day 3 to day 6 postinfection; type: functional; details: route intraperitoneal
Structure (SMILES),Activity [1],selectivity ratio [2],selectivity ratio [3],Activity [4],IC50 [5] [nM],IC50 [6] [nM],IC50 [7] [nM],Survival [8] [days],IC50 [9] [nM],selectivity ratio [10],Survival [11] [days],Activity [12],Survival [13] [days],Activity [14],Activity [15],Survival [16] [days],Activity [17],Survival [18] [days],Survival [19] [days]
CCOC(=O)c1cc(C(=N)NC(C)C)ccc1OCCCCCOc1ccc(C(=N)NC(C)C)cc1C(=O)OCC.Cl.Cl,inactive,> 2740,> 10800,Toxic,51,13,55900,5.5,> 140000,2,,,,,,,,,
Cl.Cl.c1cc(C2=NCCN2)ccc1OCCCOc1ccc(C2=NCCN2)cc1,,685,7530,,110,10,2880,>51,75300,26,22.8,inactive,,,,,,,
Cl.Cl.c1cc(C2=NCCN2)ccc1OCCCCOc1ccc(C2=NCCN2)cc1,,257,2020,,244,31,3060,>41.5,62700,20,,,7.8,inactive,,,,,
COc1cc(C2=NCCN2)ccc1OCCCCCOc1ccc(C2=NCCN2)cc1OC.Cl.Cl,,> 3950,> 8320,,40,19,36300,,> 158000,> 4,>31.8,inactive,,,,,,,
Cl.Cl.Cl.Cl.N=C(N)c1ccc(OCCCCOc2ccc(C(=N)N)cc2Cl)c(Cl)c1,,260,574,,42,19,2130,>41.5,10900,5,22,inactive,,,,,,,
COc1cc(C(=N)N)ccc1OCCCCOc1ccc(C(=N)N)cc1OC.Cl.Cl,,> 693,> 4250,,270,44,38100,,> 187000,> 5,17.5,inactive,,,,,,,
Cl.Cl.N=C(N)c1ccc(OCCCOc2ccc(C(=N)N)cc2Br)c(Br)c1,,337,400,,19,16,1170,,6400,5,,,13,inactive,,,,,
Cl.Cl.N=C(N)c1ccc(SCCCCCSc2ccc(C(=N)N)cc2)cc1,,1560,411,,5,19,1270,,7800,6,,,32.3,inactive,,,,,
Nc1nc(N)nc(Nc2ccc([As]3SCC(CO)S3)cc2)n1 (centres undefined) [MELARSOPROL],,,,,,,,,,,,,,,Active,>60,Active,>60,>51.5
Cl.Cl.N=C(N)c1cccc(OCCCCOc2cccc(C(=N)N)c2)c1,,286,762,,56,21,4460,>43,16000,4,20,inactive,,,,,,,
Cl.Cl.Cl.Cl.N=C(N)c1ccc(OCCCOc2ccc(C(=N)N)cc2Cl)c(Cl)c1,,6200,1300,,4,19,1560,,24800,16,,,>60,Active,,,,,
COc1cc(C2=NCCN2)ccc1OCCCCOc1ccc(C2=NCCN2)cc1OC.Cl.Cl,,> 2410,> 8200,,68,20,38900,,> 164000,> 4,18.3,inactive,,,,,,,
